According to ChEMBL document CHEMBL4028836, “Optimization of M4 positive allosteric modulators (PAMs): The discovery of VU0476406, a non-human primate in vivo tool compound for translational pharmacology” (Bioorg Med Chem Lett, 2017):

Columns and labels:
Cytochrome P450 1A2 = biological target: T1, Cytochrome P450 1A2 (Homo sapiens, UniProt P05177); experiment: Inhibition of CYP1A2 (unknown origin); format: ADME
T1 sequence (P05177 whole entry): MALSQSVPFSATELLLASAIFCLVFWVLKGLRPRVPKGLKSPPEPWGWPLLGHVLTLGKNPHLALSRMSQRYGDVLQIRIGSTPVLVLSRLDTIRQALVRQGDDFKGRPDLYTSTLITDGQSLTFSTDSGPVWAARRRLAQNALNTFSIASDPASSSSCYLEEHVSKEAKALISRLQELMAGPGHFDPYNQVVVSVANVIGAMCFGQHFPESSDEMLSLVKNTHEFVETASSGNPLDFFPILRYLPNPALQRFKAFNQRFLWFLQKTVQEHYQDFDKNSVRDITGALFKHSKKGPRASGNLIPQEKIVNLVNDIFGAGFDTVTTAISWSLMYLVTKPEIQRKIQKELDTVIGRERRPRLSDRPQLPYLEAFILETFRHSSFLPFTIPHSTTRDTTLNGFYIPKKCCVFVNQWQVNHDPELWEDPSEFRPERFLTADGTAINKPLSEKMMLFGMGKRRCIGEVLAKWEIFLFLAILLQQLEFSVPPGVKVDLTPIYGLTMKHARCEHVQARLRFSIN

Cytochrome P450 2C9 = Cytochrome P450 2C9 (Homo sapiens, UniProt P11712); experiment: Inhibition of CYP2C9 (unknown origin); format: ADME
Cytochrome P450 2D6 = Cytochrome P450 2D6 (Homo sapiens, UniProt P10635); experiment: Inhibition of CYP2D6 (unknown origin); format: ADME
Cytochrome P450 3A4 = Cytochrome P450 3A4 (Homo sapiens, UniProt P08684); experiment: Inhibition of CYP3A4 (unknown origin); format: ADME
Rattus norvegicus [1] = experiment: Elimination half-life in Sprague-Dawley rat at 0.1 to 1 mg/kg, iv; format: ADME, organism-based; settings: in vivo
Rattus norvegicus [2] = experiment: Volume of distribution at steady state […] in Sprague-Dawley rat at 0.1 to 1 mg/kg, iv; format: ADME, organism-based; settings: in vivo
How it was run: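 IV pharmacokinetics in Sprague-Dawley rats at 0.1–1.0 mg/kg. CLp, elimination t½ and Vss derived.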

[3] = Brain to plasma permeability coefficient, Kp of the compound in Sprague-Dawley rat at 0.1 to 0.2 mg/kg, iv measured at 0.25 hrs post dose; format: ADME, organism-based
How it was run: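 Sprague-Dawley rats were dosed IV at 0.1–0.2 mg/kg, with brain and plasma sampled at 0.25 hr. Brain:plasma Kp was calculated, with Kp,uu where unbound fractions were available.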

[4] = biological target: Muscarinic acetylcholine receptor M4 (Rattus norvegicus, UniProt P08485); experiment: Positive allosteric modulation of rat M4 receptor assessed as increase in acetylcholine-induced calcium mobilization; format: functional
How it was run: (§1)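 M4 PAM concentration-response curves measured by calcium mobilization at the stated species' receptor. Potency reported as EC50/pEC50 and efficacy as % of acetylcholine maximum.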

[5] = Positive allosteric modulation of dog M4 receptor assessed as increase in acetylcholine-induced calcium mobilization; design: species or system Canis lupus familiaris; how it was run: as §1
[6] = biological target: Muscarinic acetylcholine receptor M1 (Homo sapiens, UniProt P11229); experiment: Activity at human M1 receptor
[7] = biological target: Muscarinic acetylcholine receptor M5 (Homo sapiens, UniProt P08912); experiment: Activity at human M5 receptor
[8] = biological target: Muscarinic acetylcholine receptor M1 (Rattus norvegicus, UniProt P08482); experiment: Activity at rat M1 receptor
[9] = biological target: Muscarinic acetylcholine receptor M2 (Rattus norvegicus, UniProt P10980); experiment: Activity at rat M2 receptor
[10] = biological target: Muscarinic acetylcholine receptor M3 (Rattus norvegicus, UniProt P08483); experiment: Activity at rat M3 receptor
[11] = biological target: Muscarinic acetylcholine receptor M5 (Rattus norvegicus, UniProt P08911); experiment: Activity at rat M5 receptor
Salmonella typhimurium = experiment: Mutagenicity in Salmonella typhimurium TA98 by mini-Ames test; format: toxicity; settings: salmonella enterica subsp. enterica serovar typhimurium
How it was run: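 Mini-Ames mutagenicity assay in Salmonella typhimurium strains TA98 and TA100, run with and without S9 metabolic activation.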

CYP2B6 = CYP2B6 (Homo sapiens, UniProt P20813); experiment: Induction of CYP2B6 in cryopreserved human hepatocytes measured after 48 hrs; format: ADME, cell-based
How it was run: (§2)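 Cryopreserved human hepatocytes incubated for 48 hr, with enzyme activity as read-out. Induction expressed as EC50 and Emax.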

CYP3A4 = CYP3A4 (Homo sapiens, UniProt P08684); experiment: Induction of CYP3A4 in cryopreserved human hepatocytes measured after 48 hrs; format: ADME, cell-based; how it was run: as §2
[12] = Oral bioavailability in rat at 10 mg/kg; format: ADME, organism-based; settings: in vivo
How it was run: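 Rat oral bioavailability from a 10 mg/kg solution dose. Separately, the HCl salt was dosed as a suspension.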

[13] = Ratio of unbound CSF to plasma concentration in dog at 3 mg/kg, iv or po at 2 hrs post dose; format: ADME, organism-based, Canis lupus familiaris
How it was run: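 CNS penetration in dog by terminal study at 2.0 hr. Brain:plasma Kp, Kp,uu and unbound CSF:plasma ratio determined.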

[14] = Drug metabolism in dog cryopreserved hepatocytes assessed as metabolite M1 formation; format: ADME, cell-based, Canis lupus familiaris, Hepatocyte
[15] = Drug metabolism in rat cryopreserved hepatocytes assessed as metabolite M1 formation; format: ADME, cell-based, Hepatocyte
[16] = Drug metabolism in human cryopreserved hepatocytes assessed as metabolite M1 formation; format: ADME, cell-based, Hepatocyte
[17] = Drug metabolism in cynomolgus monkey cryopreserved hepatocytes assessed as metabolite M2 formation; format: ADME, cell-based, Macaca fascicularis, Hepatocyte
[18] = Drug metabolism in rat cryopreserved hepatocytes assessed as metabolite M3 formation; format: ADME, cell-based, Hepatocyte
[19] = Drug metabolism in cynomolgus monkey cryopreserved hepatocytes assessed as metabolite M3 formation; format: ADME, cell-based, Macaca fascicularis, Hepatocyte
[20] = Drug metabolism in human cryopreserved hepatocytes assessed as metabolite M3 formation; format: ADME, cell-based, Hepatocyte
[21] = Drug metabolism in rat cryopreserved hepatocytes assessed as metabolite M4 formation; format: ADME, cell-based, Hepatocyte
[22] = Drug metabolism in cynomolgus monkey cryopreserved hepatocytes assessed as metabolite M4 formation; format: ADME, cell-based, Macaca fascicularis, Hepatocyte
[23] = Drug metabolism in human cryopreserved hepatocytes assessed as metabolite M4 formation; format: ADME, cell-based, Hepatocyte
[24] = Drug metabolism in rat cryopreserved hepatocytes assessed as metabolite M5 formation; format: ADME, cell-based, Hepatocyte
[25] = Drug metabolism in cynomolgus monkey cryopreserved hepatocytes assessed as metabolite M5 formation; format: ADME, cell-based, Macaca fascicularis, Hepatocyte
[26] = Drug metabolism in human cryopreserved hepatocytes assessed as metabolite M5 formation; format: ADME, cell-based, Hepatocyte
[27] = Drug metabolism in dog cryopreserved hepatocytes assessed as metabolite M5 formation; format: ADME, cell-based, Canis lupus familiaris, Hepatocyte
[28] = Drug metabolism in rat cryopreserved hepatocytes assessed as metabolite M6 formation; format: ADME, cell-based, Hepatocyte
[29] = Drug metabolism in human cryopreserved hepatocytes assessed as metabolite M6 formation; format: ADME, cell-based, Hepatocyte
[30] = Drug metabolism in cynomolgus monkey cryopreserved hepatocytes assessed as metabolite M7 formation; format: ADME, cell-based, Macaca fascicularis, Hepatocyte
[31] = Drug metabolism in human cryopreserved hepatocytes assessed as metabolite M7 formation; format: ADME, cell-based, Hepatocyte
[32] = Drug metabolism in cynomolgus monkey cryopreserved hepatocytes assessed as metabolite M8 formation; format: ADME, cell-based, Macaca fascicularis, Hepatocyte
[33] = Drug metabolism in human cryopreserved hepatocytes assessed as metabolite M8 formation; format: ADME, cell-based, Hepatocyte
[34] = Glutathione reactivity in human hepatic microsomes assessed as GSH-adduct formation; format: ADME, Liver, Microsome
[35] = Aqueous solubility of the compound at pH 7.4; format: physicochemical; settings: buffer
[36] = Unbound brain concentration in rat; format: ADME, tissue-based

Chain of Muscarinic acetylcholine receptor M4 (P08485 whole entry): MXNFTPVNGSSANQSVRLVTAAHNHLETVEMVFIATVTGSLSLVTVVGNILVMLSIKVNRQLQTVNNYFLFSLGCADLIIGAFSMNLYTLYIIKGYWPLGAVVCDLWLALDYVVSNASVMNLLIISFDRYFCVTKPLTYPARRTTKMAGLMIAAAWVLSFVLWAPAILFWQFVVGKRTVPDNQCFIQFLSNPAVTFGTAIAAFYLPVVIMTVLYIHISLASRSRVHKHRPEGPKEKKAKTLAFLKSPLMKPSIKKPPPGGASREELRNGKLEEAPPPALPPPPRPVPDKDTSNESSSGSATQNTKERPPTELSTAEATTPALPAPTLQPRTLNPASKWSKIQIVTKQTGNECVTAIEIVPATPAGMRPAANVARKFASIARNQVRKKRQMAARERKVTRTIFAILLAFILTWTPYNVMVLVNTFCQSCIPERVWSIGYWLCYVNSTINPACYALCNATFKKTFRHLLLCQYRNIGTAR
Chain of Muscarinic acetylcholine receptor M1 (Homo sapiens, UniProt P11229) (P11229 whole entry): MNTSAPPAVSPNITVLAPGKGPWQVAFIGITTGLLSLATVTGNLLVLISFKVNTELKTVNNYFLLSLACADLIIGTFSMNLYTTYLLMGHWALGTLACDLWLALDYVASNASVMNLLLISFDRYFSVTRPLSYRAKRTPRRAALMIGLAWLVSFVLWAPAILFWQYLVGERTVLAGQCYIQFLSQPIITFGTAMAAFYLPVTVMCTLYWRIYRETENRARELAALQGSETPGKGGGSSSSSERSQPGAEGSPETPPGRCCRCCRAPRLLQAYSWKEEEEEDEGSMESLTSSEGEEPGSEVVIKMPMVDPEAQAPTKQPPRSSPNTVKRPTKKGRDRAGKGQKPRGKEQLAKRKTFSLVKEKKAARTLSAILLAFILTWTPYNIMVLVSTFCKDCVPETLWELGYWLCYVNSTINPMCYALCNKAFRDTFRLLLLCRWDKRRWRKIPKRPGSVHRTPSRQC
Chain of Muscarinic acetylcholine receptor M5 (Rattus norvegicus, UniProt P08911) (P08911 whole entry): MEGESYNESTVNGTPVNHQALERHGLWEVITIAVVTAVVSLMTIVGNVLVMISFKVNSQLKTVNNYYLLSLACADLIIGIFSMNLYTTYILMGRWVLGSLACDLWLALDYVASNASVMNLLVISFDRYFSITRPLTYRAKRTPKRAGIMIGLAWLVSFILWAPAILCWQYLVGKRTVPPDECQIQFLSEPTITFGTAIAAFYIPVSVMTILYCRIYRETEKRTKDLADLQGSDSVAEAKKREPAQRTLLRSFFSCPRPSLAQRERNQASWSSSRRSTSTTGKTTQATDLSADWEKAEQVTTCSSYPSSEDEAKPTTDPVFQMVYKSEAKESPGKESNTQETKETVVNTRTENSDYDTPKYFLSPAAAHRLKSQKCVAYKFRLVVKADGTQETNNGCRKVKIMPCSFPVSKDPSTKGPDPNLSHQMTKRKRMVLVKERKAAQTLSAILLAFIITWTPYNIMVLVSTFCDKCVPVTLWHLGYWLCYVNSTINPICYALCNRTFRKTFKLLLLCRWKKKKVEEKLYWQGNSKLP
Chain of Cytochrome P450 2D6 (P10635 whole entry): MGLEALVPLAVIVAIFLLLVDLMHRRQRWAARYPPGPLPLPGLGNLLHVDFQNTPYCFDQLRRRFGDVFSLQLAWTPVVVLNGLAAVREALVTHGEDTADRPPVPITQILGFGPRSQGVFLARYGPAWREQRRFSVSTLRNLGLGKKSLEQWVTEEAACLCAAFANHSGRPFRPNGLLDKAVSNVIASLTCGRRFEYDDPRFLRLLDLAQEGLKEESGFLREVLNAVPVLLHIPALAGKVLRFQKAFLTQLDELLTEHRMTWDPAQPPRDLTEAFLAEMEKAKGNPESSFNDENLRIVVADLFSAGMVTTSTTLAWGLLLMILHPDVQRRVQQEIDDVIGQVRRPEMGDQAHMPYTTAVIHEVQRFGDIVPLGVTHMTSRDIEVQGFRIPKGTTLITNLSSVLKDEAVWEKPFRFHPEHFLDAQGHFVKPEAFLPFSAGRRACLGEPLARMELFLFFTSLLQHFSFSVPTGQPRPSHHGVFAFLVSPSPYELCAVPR
Chain of Muscarinic acetylcholine receptor M1 (Rattus norvegicus, UniProt P08482) (P08482 whole entry): as the sequence (P11229 whole entry) above, with A5V, T254S, P309S, R320K, A337G, I413V counted along it
Chain of Cytochrome P450 2C9 (P11712 whole entry): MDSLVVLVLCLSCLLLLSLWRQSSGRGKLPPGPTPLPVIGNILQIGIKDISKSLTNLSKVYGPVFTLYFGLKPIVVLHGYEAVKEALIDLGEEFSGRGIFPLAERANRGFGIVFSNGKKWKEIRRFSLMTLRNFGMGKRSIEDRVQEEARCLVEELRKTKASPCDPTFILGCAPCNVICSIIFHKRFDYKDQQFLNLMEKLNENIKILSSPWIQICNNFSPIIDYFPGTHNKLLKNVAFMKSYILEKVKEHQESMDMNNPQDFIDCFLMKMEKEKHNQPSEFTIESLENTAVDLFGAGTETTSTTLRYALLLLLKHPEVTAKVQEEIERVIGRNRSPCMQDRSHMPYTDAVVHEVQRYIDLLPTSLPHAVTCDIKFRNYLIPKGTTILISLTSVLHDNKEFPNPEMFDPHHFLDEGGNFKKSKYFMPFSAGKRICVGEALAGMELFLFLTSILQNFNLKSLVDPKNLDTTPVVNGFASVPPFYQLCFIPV
Chain of Cytochrome P450 3A4 (P08684 whole entry): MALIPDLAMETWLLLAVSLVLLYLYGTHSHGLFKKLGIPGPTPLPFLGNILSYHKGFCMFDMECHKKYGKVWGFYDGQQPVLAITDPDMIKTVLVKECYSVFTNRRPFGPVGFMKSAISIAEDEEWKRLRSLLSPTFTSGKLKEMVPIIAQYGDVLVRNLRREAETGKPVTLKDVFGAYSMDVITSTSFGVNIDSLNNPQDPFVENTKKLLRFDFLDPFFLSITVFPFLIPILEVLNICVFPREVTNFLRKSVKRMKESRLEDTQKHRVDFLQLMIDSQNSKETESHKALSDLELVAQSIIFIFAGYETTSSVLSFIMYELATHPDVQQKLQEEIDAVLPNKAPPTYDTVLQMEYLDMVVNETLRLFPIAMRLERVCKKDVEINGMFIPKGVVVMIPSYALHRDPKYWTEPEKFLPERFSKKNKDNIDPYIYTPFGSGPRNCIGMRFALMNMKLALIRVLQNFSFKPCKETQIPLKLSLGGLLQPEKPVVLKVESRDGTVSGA
Chain of CYP3A4 (P08684 whole entry): as above
Chain of Muscarinic acetylcholine receptor M2 (P10980 whole entry): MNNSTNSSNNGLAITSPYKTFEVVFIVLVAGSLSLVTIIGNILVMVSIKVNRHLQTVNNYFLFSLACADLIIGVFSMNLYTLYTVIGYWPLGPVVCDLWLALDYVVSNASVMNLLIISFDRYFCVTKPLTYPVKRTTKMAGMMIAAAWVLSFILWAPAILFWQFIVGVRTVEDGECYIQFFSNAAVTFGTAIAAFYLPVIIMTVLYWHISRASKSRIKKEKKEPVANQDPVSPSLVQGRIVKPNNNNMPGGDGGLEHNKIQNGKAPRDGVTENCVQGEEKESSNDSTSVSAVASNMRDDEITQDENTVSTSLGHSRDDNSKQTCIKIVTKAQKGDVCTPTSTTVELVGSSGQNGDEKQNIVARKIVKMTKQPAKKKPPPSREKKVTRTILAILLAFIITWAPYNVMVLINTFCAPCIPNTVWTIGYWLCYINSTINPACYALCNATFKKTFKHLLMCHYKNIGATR
Chain of Muscarinic acetylcholine receptor M3 (P08483 whole entry): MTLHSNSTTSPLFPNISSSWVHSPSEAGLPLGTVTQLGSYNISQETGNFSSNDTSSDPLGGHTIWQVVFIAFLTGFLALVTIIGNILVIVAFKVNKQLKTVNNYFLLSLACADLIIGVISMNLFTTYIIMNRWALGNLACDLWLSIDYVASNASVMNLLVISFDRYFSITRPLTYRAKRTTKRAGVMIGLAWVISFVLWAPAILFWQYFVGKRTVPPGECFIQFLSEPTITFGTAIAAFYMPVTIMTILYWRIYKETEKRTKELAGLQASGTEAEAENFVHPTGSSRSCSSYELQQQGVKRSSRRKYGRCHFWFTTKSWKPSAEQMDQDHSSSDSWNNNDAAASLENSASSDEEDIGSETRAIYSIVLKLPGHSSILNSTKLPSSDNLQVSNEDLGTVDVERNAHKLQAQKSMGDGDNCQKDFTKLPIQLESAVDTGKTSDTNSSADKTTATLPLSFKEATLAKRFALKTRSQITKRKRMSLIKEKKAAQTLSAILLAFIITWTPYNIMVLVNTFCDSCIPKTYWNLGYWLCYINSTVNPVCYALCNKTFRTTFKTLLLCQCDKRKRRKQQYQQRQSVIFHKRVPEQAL
Chain of Muscarinic acetylcholine receptor M5 (Homo sapiens, UniProt P08912) (P08912 whole entry): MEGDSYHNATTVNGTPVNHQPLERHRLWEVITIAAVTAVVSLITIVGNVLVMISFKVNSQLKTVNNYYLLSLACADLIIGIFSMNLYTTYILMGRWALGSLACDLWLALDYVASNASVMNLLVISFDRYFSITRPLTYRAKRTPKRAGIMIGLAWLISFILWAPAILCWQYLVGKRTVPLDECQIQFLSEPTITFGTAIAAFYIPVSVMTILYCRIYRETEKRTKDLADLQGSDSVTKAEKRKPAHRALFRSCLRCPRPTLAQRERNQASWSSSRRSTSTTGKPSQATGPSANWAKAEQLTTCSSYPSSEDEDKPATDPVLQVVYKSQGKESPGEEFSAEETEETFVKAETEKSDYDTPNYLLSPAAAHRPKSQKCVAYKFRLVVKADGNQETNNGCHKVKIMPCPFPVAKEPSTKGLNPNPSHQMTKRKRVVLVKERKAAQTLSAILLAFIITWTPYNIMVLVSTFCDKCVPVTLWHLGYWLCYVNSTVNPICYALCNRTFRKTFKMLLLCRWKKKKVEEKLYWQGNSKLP

IC50 (Cytochrome P450 1A2): 11 µM | IC50 (Cytochrome P450 2C9): > 30 µM | IC50 (Cytochrome P450 2D6): 19 µM | IC50 (Cytochrome P450 3A4): > 30 µM | beta t1/2 (Rattus norvegicus [1]): 2.7 h | Vdss (Rattus norvegicus [2]): 0.34 L/kg | Kp [3]: 0.11 | EC50 ([4]; read-out: EC50): 0.0135 µM | EC50 ([4]; read-out: pEC50 (converted)): 0.0117 µM | EC50 [5]: 0.111 µM | pEC50 [5]: 6.95 | EC50 [6]: > 30 µM | EC50 [7]: > 30 µM | EC50 [8]: > 30 µM | EC50 [9]: > 30 µM | EC50 [10]: > 30 µM | EC50 [11]: > 30 µM | EC50 at 48 h (CYP2B6): > 50 µM | EC50 at 48 h (CYP3A4): > 50 µM | bioavailability [12]: 61% | Kp uu at 2 h [13]: 4.8 | Drug metabolism [14]: Metabolite_Detected | Drug metabolism [15]: Metabolite_Detected | Drug metabolism [16]: Metabolite_Detected | Drug metabolism [17]: Metabolite_Detected | Drug metabolism [18]: Metabolite_Detected | Drug metabolism [19]: Metabolite_Detected | Drug metabolism [20]: Metabolite_Detected | Drug metabolism [21]: Metabolite_Detected | Drug metabolism [22]: Metabolite_Detected | Drug metabolism [23]: Metabolite_Detected | Drug metabolism [24]: Metabolite_Detected | Drug metabolism [25]: Metabolite_Detected | Drug metabolism [26]: Metabolite_Detected | Drug metabolism [27]: Metabolite_Detected | Drug metabolism [28]: Metabolite_Detected | Drug metabolism [29]: Metabolite_Detected | Drug metabolism [30]: Metabolite_Detected | Drug metabolism [31]: Metabolite_Detected | Drug metabolism [32]: Metabolite_Detected | Drug metabolism [33]: Metabolite_Detected | Activity [34]: Not Active | solubility [35]: < 0.5 µM | fraction unbound [36]: 0.02
SMILES: Cc1nnc2sc(C(=O)NCc3ccc(-c4cccnc4F)cc3)c(N)c2c1C
Activity (Salmonella typhimurium): Non-Toxic
